# Experimental data as given in the RNAGym collection of RNA variant scans (doi:10.1126/science.aae0568).
# Variants at the floor of the assay were thinned out.
# B1: tRNA (parent)
# chain: GUUCCGUUGGCGUAAUGGUAACGCGUCUCCCUCCUAAGGAGAAGACUGCGGGUUCGAGUCCCGUACGGAACG
# Variants of: B1
# Assay: yeast fitness relative to wild type (ratio to wild type); higher = fitter; tRNA-Arg(CCU), competitive growth, 37 C, YPD
# In short: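 Changes in genotype frequencies gave Darwinian fitness relative to wild type. Frequencies were read by 100-nucleotide paired-end sequencing of gene amplicons before and after pooled Saccharomyces cerevisiae strains, carrying tRNA-Arg(CCU) gene variants at the native locus, were competed in YPD at 37°C for 24 hours in six replicates. A genotype was kept only with ≥ 100 starting reads, and estimates < 0.5 were set to 0.5.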
row,Variant,yeast fitness
1,G9A U53A,0.701
2,G9C A15C G52C,≤ 0.5
3,G9A C29G U53G,≤ 0.5
4,G9A G63C,0.872
5,G9A A37C C62G,≤ 0.5
6,G9A A40U A65U,0.718
7,G9A C11G C24G U32A G50A C61U G63C,≤ 0.5
8,G9A U26C A36U G39A,≤ 0.5
9,G9A C33U,0.897
10,G9A C24A A36C A37G C49A,≤ 0.5
11,G9A G23C A45G,0.575
12,G9A C24G U35C C49U C61G,≤ 0.5
13,U8G U35C A57C,≤ 0.5
14,G9A C11U C31U U59A,≤ 0.5
15,G9A U16A A42C U53C A65C,≤ 0.5
16,G9A C27G A37G U53A,≤ 0.5
17,G9A G23C C30G A40U C46U,0.58
18,G9A A45C,0.971
19,G9A U13A A65G C66U,≤ 0.5
20,G9A G25C C30U A57G,0.526
21,G9A C60G,0.629
22,G9A U16C,1.05
23,G9A U16A,1.08
24,G9A U19G C31G,≤ 0.5

row,Variant,yeast fitness
1,G9A A36G G67C,0.664
2,G9A C30A G39A U47A G63C,≤ 0.5
3,G9A C31U C49U A69C,≤ 0.5
4,G9A U28C,0.855
5,G9A G12A C49U,0.692
6,G9A G23C U59A,≤ 0.5
7,G9A A36U G51A C61G,≤ 0.5
8,G9C A14G C66U,≤ 0.5
9,G9A G39C G44C C55A,0.606
10,G9A U19A U26A C34U,≤ 0.5
11,G9A U16G A42C,0.955
12,G9A C30G C31G U32A C66U,≤ 0.5
13,G9A C24G C29G G39C C55A,≤ 0.5
14,G9A U19C C66U,0.742
15,G9A A40C G68A,≤ 0.5
16,G9A A65G G68C,0.594
17,G9A C55G U64A,≤ 0.5
18,G9A A21U A36G A40C,≤ 0.5
19,G9A A20G U59A C66G,≤ 0.5
20,G9A A43G U59A A69G,≤ 0.5
21,G9A A20U C22G,0.53
22,G9A A20U C34G A42U G68C,≤ 0.5
23,G9A A21C C27A A37G A45C,≤ 0.5
24,G9A A20U C66U,0.529

row,Variant,yeast fitness
1,G9A A14U C29G C34A U54A,≤ 0.5
2,G9A C27A A42C C49G G51C C55G C66U,≤ 0.5
3,G9A U26G A69G A70C,≤ 0.5
4,G9A A36C A40C A45C,≤ 0.5
5,G9A A21G U59A,0.731
6,G9A C22A C61U,0.622
7,G9A C22U U26A A43U A65U,≤ 0.5
8,G9A C11U A36C G68C,≤ 0.5
9,G9A A14U G48C,≤ 0.5
10,G9A C24G C27U G44C C61G,≤ 0.5
11,G9C A20C G67C,0.537
12,G9A A37C A65C,0.56
13,G9A U28C G44A G68C,≤ 0.5
14,G9C A14C G44C U47C A57C,≤ 0.5
15,G9A U19G A37C A43U C46G,0.581
16,G9A C11U G67C,0.697
17,G9A G12U A14U A65U,≤ 0.5
18,G9A C22A A37U C55G,≤ 0.5
19,G9A C27U A36G,0.59
20,G9A A15U A20G G44C C61U,≤ 0.5
21,G9A C33U C55G,0.66
22,G9A U28A A45G,0.645
23,G9A A21U C24G U28A C60G A70C,≤ 0.5
24,G9A C46G U53C A65G,≤ 0.5

row,Variant,yeast fitness
1,G9A A14U A21U A65G,0.556
2,G9A C11U A36C A57G G68C,≤ 0.5
3,G9A G48A G50C A65G C66U,≤ 0.5
4,G9A C11U C29A U53G,≤ 0.5
5,G9A A21U G48C C55A C66G G67C,≤ 0.5
6,G9C A15G A21G C49G C60A,≤ 0.5
7,G9A U28G A40C A42G,0.76
8,G9A G12U A14U A37U C49G C60G,≤ 0.5
9,G9A C66G,0.703
10,G9A C66A,0.775
11,G9A U35A A37U C46U A65C,0.633
12,G9C A21G G44C U47C,≤ 0.5
13,G9A G68A A69C,0.802
14,G9A U28C G44A G51C G58C,0.51
15,G9A G58A,0.918
16,G9A C62G,0.896
17,G9A C62U,0.916
18,G9A G10A C31G G52A C61G,≤ 0.5
19,G9A C11U A15C A20G G48A C60G,0.662
20,G9A A14G C22U C31A C34U A36C A45C C61U U64A,0.546
21,G9A C49U C55A,≤ 0.5
22,G9A A15G A43G C49G U53G,0.553
23,G9A A14C G38C G68A,≤ 0.5
24,G9C A14G C29U A36C A45G G67U,≤ 0.5

row,Variant,yeast fitness
1,G9A C24U C30U U32G A65C C66G,≤ 0.5
2,G9A C29A A42C C55U,≤ 0.5
3,G9C A14G G52C C60A,≤ 0.5
4,G9A C34A G58A A70C,≤ 0.5
5,G9A G25C A42C,1
6,G9A A57C,0.591
7,G9A C24U U26G,0.569
8,G9A A45C C49U,0.643
9,G9A C62U A70U,0.68
10,G9A C22G,0.869
11,G9A C22A,0.919
12,G9A C22U,1.04
13,G9A U13G A36G U59A,0.68
14,G9A A36U G39A G52C,≤ 0.5
15,G9A C31G A65C,≤ 0.5
16,G9A U26G C60A,0.539
17,G9A A21U C34G G39A C55U C61G,≤ 0.5
18,G9C A21U C27U G44A C66U,0.602
19,G9A G10C C34A,≤ 0.5
20,G9A A21G C33A C62U G63C A70C,≤ 0.5
21,G9A A20U,0.829
22,G9A C27G,0.757
23,G9A U26A A43U A65U,0.562
24,G9A C29G G44A,0.614

row,Variant,yeast fitness
1,G9A G17C C29G,0.567
2,G9A C29U,0.914
3,G9A U47A A69U,0.676
4,G9A A20G C62U,0.736
5,G9A G18A C24G A45U,0.52
6,G9A A42C,0.855
7,G9A A42U,0.87
8,G9A A42G,0.96
9,G9C A15U C60G C61G G68C,≤ 0.5
10,G9A G68A,0.864
11,G9A C11A C22G U35C,≤ 0.5
12,G9C A20U,0.667
13,G9C A20G,0.668
14,G9A G12U A14U U53A,0.529
15,G9A G38C C66U,≤ 0.5
16,G9A G18A C60G,≤ 0.5
17,G9C A20U U28A,0.535
18,G9A C29U U47A A57G,≤ 0.5
19,G9A C24A G38A,≤ 0.5
20,G9A C30A,0.964
21,G9A C30U,0.888
22,G9A C30G,0.707
23,G9C A20C C66A,0.601
24,G9A C11A G38C C60G,≤ 0.5

row,Variant,yeast fitness
1,G9A A43U G56C,0.536
2,G9A G12C G25C C30G C31A G50A G51C,≤ 0.5
3,G9A U16C G41A G58A,≤ 0.5
4,G9A U47G,0.626
5,G9A U47C,0.909
6,G9A U13C C27G U53A C60A A65G,≤ 0.5
7,G9A U26A G56A G67A,≤ 0.5
8,G9A C31U U53A,0.638
9,G9A C11G C24G A42U,≤ 0.5
10,G9A A40C A69U,0.722
11,G9A U16C A20G A42G,≤ 0.5
12,G9A C22G U35C A37U,0.535
13,G9C A14C C66U,≤ 0.5
14,G9A C33U A36C A45C G48A C55A,≤ 0.5
15,G9A G51A A57U U59C,≤ 0.5
16,G9A C11A C24U C34A A37U C62A C66A,≤ 0.5
17,U8G U47G C49A A69U,≤ 0.5
18,G9A C24U A40U A57C,≤ 0.5
19,G9A C29A G50A A69C,≤ 0.5
20,G9C A14C A15U G23A C34A,≤ 0.5
21,G9A A20G A21U,0.57
22,G9A C31U A40C C66A,≤ 0.5
23,G9A C11G U19C G67A,≤ 0.5
